Reference: ChEMBL document CHEMBL1157562, “Piperazinyl glutamate pyridines as potent orally bioavailable P2Y12 antagonists for inhibition of platelet aggregation” (J Med Chem, 2010)

Tests used:
[1] = Antiplatelet aggregation activity against adenosine diphosphate-induced human platelet rich plasma assessed as inhibition of platelet aggregation by turbidimetric method; assay type: functional; conditions: Homo sapiens, Platelet, Plasma
In short: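 Human PRP, prepared by two-step centrifugation and adjusted to 330 000 platelets/μL with PPP. Compound was preincubated 5 min at 37 °C in 0.5% DMSO, then 20 μM ADP was added. OD626 was read kinetically for 15 min at 37 °C with mixing between reads.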

P2Y purinoceptor 12 = P2Y purinoceptor 12 (Homo sapiens, UniProt Q9H244); test: Displacement of [33P]ADP from human recombinant P2Y12 receptor expressed in CHO cells; assay type: cell-based
In short: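 Washed membranes from CHO cells expressing synthetic human P2Y12, incubated 1 h at room temperature with 0.2 nM 33P-MeSADP in 50 mM Tris/100 mM NaCl/1 mM EDTA. Compound was tested as a 7-point 3-fold series in triplicate. Nonspecific binding was defined with 300 nM 2-MeSADP, followed by filtration.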

Platelet = test: Relative potency, ratio of IC50 for drug to IC50 for AZD-6140 for platelet aggregation in human platelet rich plasma; assay type: functional

P2Y purinoceptor 12, sequence (Q9H244 whole entry): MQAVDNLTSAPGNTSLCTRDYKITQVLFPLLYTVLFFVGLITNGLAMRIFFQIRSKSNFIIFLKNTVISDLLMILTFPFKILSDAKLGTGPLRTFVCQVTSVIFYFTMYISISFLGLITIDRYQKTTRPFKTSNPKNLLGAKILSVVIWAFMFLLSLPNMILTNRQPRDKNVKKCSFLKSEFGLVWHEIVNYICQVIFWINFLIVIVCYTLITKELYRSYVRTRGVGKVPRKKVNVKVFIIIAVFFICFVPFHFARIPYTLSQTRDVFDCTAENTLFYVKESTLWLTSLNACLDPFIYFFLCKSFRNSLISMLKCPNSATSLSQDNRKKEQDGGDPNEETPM

| SMILES | IC50 [1] [µM] | Ki (P2Y purinoceptor 12) [µM] | Ratio IC50 (Platelet) |
| --- | --- | --- | --- |
| CCCCOC(=O)N1CCN(C(=O)[C@H](CCC(=O)O)NC(=O)c2cc(OC3CCN(C(=O)OCC)CC3)cc(-c3ccccc3)n2)CC1 | 3.7 | 0.02 | 5.9 |
| CCOC(=O)N1CCN(C(=O)[C@H](CCC(=O)O)NC(=O)c2cc(NCCO)cc(-c3ccccc3)n2)CC1 | 12 | 0.117 | 14 |
| CCCCOC(=O)N1CCN(C(=O)[C@H](CCC(=O)O)NC(=O)c2cc(O)cc(-c3ccccc3)n2)CC1 | 8.8 | 0.031 | 9.7 |
| CCCCOC(=O)N1CCN(C(=O)[C@H](CCC(=O)O)NC(=O)c2cc(N3CCC(CN4CCCC4)CC3)cc(-c3ccccc3)n2)CC1 |  |  | 1 |
| CCCCOC(=O)N1CCN(C(=O)[C@H](CCC(=O)O)NC(=O)c2cc(OCC3CCCNC3)cc(-c3ccccc3)n2)CC1 (some centres not stated) | 1.2 | 0.0037 | 0.57 |
| CCCCOC(=O)N1CCN(C(=O)[C@H](CCC(=O)O)NC(=O)c2cc(OC(=O)N(C)CC3CCOCC3)cc(-c3ccccc3)n2)CC1 | 0.59 | 0.0015 | 0.87 |
| CCCCCOC(=O)N1CCN(C(=O)[C@H](CCC(=O)O)NC(=O)c2cc(OC3CCN(C(=O)OCC)CC3)cc(-c3ccccc3)n2)CC1 | 8.2 | 0.0065 | 8.1 |
| CCCCCOC(=O)N1CCN(C(=O)[C@H](CCC(=O)O)NC(=O)c2cc(N3CCC(CN)CC3)cc(-c3ccccc3)n2)CC1 |  |  | 0.62 |
| CCCCCCOC(=O)N1CCN(C(=O)[C@H](CCC(=O)O)NC(=O)c2cc(NCCOC)cc(-c3ccccc3)n2)CC1 | 7.3 | 0.011 | 9.6 |
| CCCCOC(=O)N1CCN(C(=O)[C@H](CCC(=O)O)NC(=O)c2cc(OC3CCN(C(=O)COC)CC3)cc(-c3ccccc3)n2)CC1 | 0.52 | 0.0024 | 0.78 |
| CCCCCOC(=O)N1CCN(C(=O)[C@H](CCC(=O)O)NC(=O)c2cc(NC(=O)N3CCN(C)CC3)cc(-c3ccccc3)n2)CC1 | 11 | 0.0032 | 7.2 |
| CCCCOC(=O)N1CCN(C(=O)[C@H](CCC(=O)O)NC(=O)c2cc(OCC3CCN(C(=O)OCC)CC3)cc(-c3ccccc3)n2)CC1 | 4 | 0.0076 | 2.2 |
| CCOC(=O)N1CCN(C(=O)[C@H](CCC(=O)O)NC(=O)c2cc(N3CCC(CN)CC3)cc(-c3ccccc3)n2)CC1 | 3.3 |  | 3.4 |
| CCCCOC(=O)N1CCN(C(=O)[C@H](CCC(=O)O)NC(=O)c2cc(N3CCC(CNC)CC3)cc(-c3ccccc3)n2)CC1 |  |  | 1 |
| CCOC(=O)N1CCN(C(=O)[C@H](CCC(=O)O)NC(=O)c2cc(N3CCC(COC)CC3)cc(-c3ccccc3)n2)CC1 | 10 |  | 9.7 |
| CCCCCOC(=O)N1CCN(C(=O)[C@H](CCC(=O)O)NC(=O)c2cc(N3CCC(CN4CCCC4)CC3)cc(-c3ccccc3)n2)CC1 |  |  | 0.93 |
| CCOC(=O)N1CCN(C(=O)[C@H](CCC(=O)O)NC(=O)c2cc(OCCO)cc(-c3ccccc3)n2)CC1 | 7.6 |  | 12 |
| CCCCOC(=O)N1CCN(C(=O)[C@H](CCC(=O)O)NC(=O)c2cc(N3CCC(CN(C)C)CC3)cc(-c3ccccc3)n2)CC1 |  |  | 1.3 |
| CCCCCCOC(=O)N1CCN(C(=O)[C@H](CCC(=O)O)NC(=O)c2cc(N3CCC(COC)CC3)cc(-c3ccccc3)n2)CC1 | 7.6 |  | 8.9 |
| CCOC(=O)N1CCN(C(=O)[C@H](CCC(=O)O)NC(=O)c2cc(OC)cc(-c3ccccc3)n2)CC1 | 39 |  | 55 |
| CCCCCCOC(=O)N1CCN(C(=O)[C@H](CCC(=O)O)NC(=O)c2cc(N3CCC(CN)CC3)cc(-c3ccccc3)n2)CC1 | 1.6 |  | 1.7 |
| CCCCOC(=O)N1CCN(C(=O)[C@H](CCC(=O)O)NC(=O)c2cc(OC3CCNCC3)cc(-c3ccccc3)n2)CC1 | 1.1 |  | 0.99 |

| SMILES | IC50 [1] [µM] | Ki (P2Y purinoceptor 12) [µM] | Ratio IC50 (Platelet) |
| --- | --- | --- | --- |
| CCOC(=O)N1CCN(C(=O)[C@H](CCC(=O)O)NC(=O)c2cc(N3CCC(N4CCCC4)CC3)cc(-c3ccccc3)n2)CC1 | 2 |  | 6 |
| CCCCCOC(=O)N1CCN(C(=O)[C@H](CCC(=O)O)NC(=O)c2cc(N3CCC(O)CC3)cc(-c3ccccc3)n2)CC1 | 2.5 |  | 3.2 |
| CCOC(=O)N1CCN(C(=O)[C@H](CCC(=O)O)NC(=O)c2cc(OCC3CCNCC3)cc(-c3ccccc3)n2)CC1 | 4 |  | 2.7 |
| CCOC(=O)N1CCN(C(=O)[C@H](CCC(=O)O)NC(=O)c2cc(OC3CCNCC3)cc(-c3ccccc3)n2)CC1 | 1.9 |  | 2.5 |
| CCOC(=O)N1CCN(C(=O)[C@H](CCC(=O)O)NC(=O)c2cc(NC)cc(-c3ccccc3)n2)CC1 | 45 |  | 36 |
| CCOC(=O)N1CCN(C(=O)[C@H](CCC(=O)O)NC(=O)c2cc(N3CCC(O)CC3)cc(-c3ccccc3)n2)CC1 | 9.9 |  | 10 |
| CCOC(=O)N1CCN(C(=O)[C@H](CCC(=O)O)NC(=O)c2cc(NCCOC)cc(-c3ccccc3)n2)CC1 | 14 |  | 13 |
| CCOC(=O)N1CCN(C(=O)[C@H](CCC(=O)O)NC(=O)c2cc(OCCCO)cc(-c3ccccc3)n2)CC1 | 9 |  | 12 |
| CCCCCOC(=O)N1CCN(C(=O)[C@H](CCC(=O)O)NC(=O)c2cc(OCCCC)cc(-c3ccccc3)n2)CC1 | 28 |  | 28 |
| CCCCCOC(=O)N1CCN(C(=O)[C@H](CCC(=O)O)NC(=O)c2cc(N3CCC(CNC)CC3)cc(-c3ccccc3)n2)CC1 |  |  | 0.99 |
| CCCCCOC(=O)N1CCN(C(=O)[C@H](CCC(=O)O)NC(=O)c2cc(NC(=O)NC(C)C)cc(-c3ccccc3)n2)CC1 | > 10 | 0.0027 |  |
| CCOC(=O)N1CCN(C(=O)[C@H](CCC(=O)O)NC(=O)c2cccc(-c3ccccc3)c2)CC1 | > 100 | 3.64 |  |
| C#CCCOC(=O)N1CCN(C(=O)[C@H](CCC(=O)O)NC(=O)c2cccc(-c3ccccc3)n2)CC1 | > 100 | 0.079 |  |
| CCOC(=O)N1CCN(C(=O)[C@H](CCC(=O)O)NC(=O)c2cc(-c3ccccc3)cc(-c3ccccc3)c2)CC1 | > 100 | 0.373 |  |
| CCOC(=O)N1CCN(C(=O)[C@H](CCC(=O)O)NC(=O)c2nccc(-c3ccccc3)n2)CC1 | 74 | 1.19 |  |
| CCS(=O)(=O)N1CCN(C(=O)[C@H](CCC(=O)O)NC(=O)c2cccc(-c3ccccc3)n2)CC1 | > 100 | > 3.59 |  |
| CCCCCOC(=O)N1CCN(C(=O)[C@H](CCC(=O)O)NC(=O)c2cc(NC(=O)COC)cc(-c3ccccc3)n2)CC1 | > 10 | 0.025 |  |
| Cc1cccc(N2CCN(C(=O)[C@H](CCC(=O)O)NC(=O)c3cccc(-c4ccccc4)c3)CC2)c1 | > 100 | 1.31 |  |
| CCCCCOC(=O)N1CCN(C(=O)[C@H](CCC(=O)O)NC(=O)c2cc(NC(=O)CNC)cc(-c3ccccc3)n2)CC1 | > 10 | 0.0057 |  |
| CC(C)C(=O)N1CCN(C(=O)[C@H](CCC(=O)O)NC(=O)c2cccc(-c3ccccc3)n2)CC1 | > 100 | > 3.59 |  |
| CCOC(=O)N1CCN(C(=O)[C@H](CCC(=O)O)NC(=O)c2cc(OCCN)cc(-c3ccccc3)n2)CC1 | 7.5 |  | 11 |
| CCOC(=O)N1CCN(C(=O)CNC(=O)c2cccc(-c3ccccc3)n2)CC1 | > 100 | 1.61 |  |
